Laboratory results reported in ChEMBL document CHEMBL5512639, “Insights from structure-activity relationships and the binding mode of peptidic α-ketoamide inhibitors of the malaria drug target subtilisin-like SUB1” (Eur J Med Chem, 2024).
Numbered stars: 1 amine (or outer) side, 2 acyl side, 3 side chain; on linkers, the order of the positions; unused ones are H or OH. Square brackets hold non-standard residues; d marks the D form. Peptide text beside a SMILES is read from it. Gly(cPent) = N[C@H](C(=O)O)C1CCCC1; X1 = C[C@H](N[*:1])C(=O)C(=O)[*:2]

Key:
[1] = Inhibition of full length recombinant Plasmodium vivax SUB1 expressed in Drosophila S2 cells using Dabsyl-KLVGADDV-SLA-EDANS as substrate measured every 2 mins for 1 hr by FRET assay
[2] = biological target: T1, Subtilisin-like protease 1 (Plasmodium falciparum, UniProt O61142); assay: Inhibition of full length recombinant Plasmodium falciparum SUB1 using Dabsyl-KLVSADNIDIS-EDANS as substrate measured every 2 mins for 1 hr by FRET assay
T1 sequence (O61142 whole entry): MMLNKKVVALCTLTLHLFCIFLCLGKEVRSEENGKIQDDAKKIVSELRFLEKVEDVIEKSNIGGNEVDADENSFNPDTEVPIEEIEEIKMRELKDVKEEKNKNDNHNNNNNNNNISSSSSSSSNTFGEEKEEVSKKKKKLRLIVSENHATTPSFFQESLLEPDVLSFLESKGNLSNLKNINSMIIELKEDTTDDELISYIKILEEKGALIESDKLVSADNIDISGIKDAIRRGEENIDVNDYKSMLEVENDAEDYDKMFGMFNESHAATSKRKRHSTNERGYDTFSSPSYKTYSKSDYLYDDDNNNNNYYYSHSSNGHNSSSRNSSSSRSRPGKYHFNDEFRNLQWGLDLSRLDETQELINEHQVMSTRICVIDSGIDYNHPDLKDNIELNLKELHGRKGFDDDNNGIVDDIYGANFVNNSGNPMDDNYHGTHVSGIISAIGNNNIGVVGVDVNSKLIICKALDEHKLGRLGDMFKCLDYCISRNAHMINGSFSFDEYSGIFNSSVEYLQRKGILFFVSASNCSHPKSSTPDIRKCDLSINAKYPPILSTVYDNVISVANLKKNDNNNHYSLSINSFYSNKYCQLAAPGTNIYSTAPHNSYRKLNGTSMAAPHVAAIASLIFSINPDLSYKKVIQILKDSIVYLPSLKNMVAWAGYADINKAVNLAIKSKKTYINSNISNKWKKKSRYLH

Plasmodium falciparum [3] = assay: Antiparasitic activity against Plasmodium falciparum infected in human Erythrocyte assessed as inhibition of merozoite egress from human Erythrocyte measured for 8 hrs by flow cytometry analysis; assay type: functional, organism-based
Procedure, shortened: (§1)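 P. falciparum cultured in human RBCs, RPMI 1640 with 25 mM HEPES, 2.5% Albumax II, 100 μM hypoxanthine, 37 °C, 5% O2/5% CO2. Sorbitol-synchronized, plasmion-enriched late schizonts at 2% hematocrit, 1% parasitemia exposed to compound for 8 h. Fixed in glutaraldehyde, permeabilized, RNase-treated, stained with YOYO-1. Ring parasitemia by flow cytometry (100,000 events) vs DMSO. Triplicate; IC50 from 16 concentrations, 180 to 0.8 μM.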

Plasmodium falciparum [4] = assay: Antiparasitic activity against Plasmodium falciparum infected in human Erythrocyte assessed as inhibition of merozoite egress from human Erythrocyte at 100 uM measured for 8 hrs by flow cytometry analysis relative to control; assay type: functional; procedure, shortened: as §1
Plasmodium falciparum [5] = assay: Antiparasitic activity against Plasmodium falciparum infected in human Erythrocyte assessed as inhibition of merozoite egress from human Erythrocyte at 25 uM measured for 8 hrs by flow cytometry analysis relative to control; assay type: functional; procedure, shortened: as §1
Plasmodium falciparum [6] = assay: Antiparasitic activity against synchronous parasite Plasmodium falciparum infected in human Erythrocyte at 100 uM incubated for 28 hrs followed by compound washout and measured after 38 hrs; assay type: functional
Procedure, shortened: (§2)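 Trophogony off-target check: synchronous 0-3 h post-invasion rings (2% hematocrit, 1% parasitemia) exposed to compound or matched DMSO (1% or 0.25% final) for 28 h. Cells then washed and recultured without compound for 38 h. Parasitemia read by YOYO-1 flow cytometry; growth inhibition expressed relative to DMSO.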

Plasmodium falciparum [7] = assay: Antiparasitic activity against synchronous parasite Plasmodium falciparum infected in human Erythrocyte at 25 uM incubated for 28 hrs followed by compound washout and measured after 38 hrs; assay type: functional; procedure, shortened: as §2
[8] = (§3) Selectivity index, ratio of INH for antiparasitic activity against Plasmodium falciparum infected in human Erythrocyte assessed as inhibition of merozoite egress from human Erythrocyte at 25 uM to INH for antiparasitic activity against synchronous parasite Plasmodium falciparum infected in human Erythrocyte at 25 uM; assay type: functional
Procedure, shortened: (§4)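 SI = 1 − (% trophogony inhibition / % T0-T8 egress inhibition), each at the same concentration. Trophogony arm: 0-3 h rings, 28 h exposure, washout, 38 h regrowth. Egress arm: late schizonts, 8 h exposure. Both read as parasitemia by flow cytometry vs DMSO.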

[9] = as §3, with “100” for “25”; assay type: functional; procedure, shortened: as §4
[10] = system: Subtilisin-like protease 1 (Plasmodium vivax); assay: Binding affinity to Plasmodium vivax SUB1 catalytic domain assessed as thermal stabilization by measuring change in melting temperature by differential scanning fluorimetry

CC(=O)N[C@H](C(=O)N[C@H](C(=O)N[C@@H](C)C(=O)N[C@@H](C)C(=O)C(=O)N[C@@H](CC(=O)O)C(=O)N[C@H](C(N)=O)C1CCCC1)[C@@H](C)O)C1CCCC1 (Ac-[Gly(cPent)]TA[X1]D[Gly(cPent)]-NH2)
IC50 [1]: 12 nM | IC50 [2]: 10 nM | IC50 (Plasmodium falciparum [3]): 22600 nM | inhibition at 100 µM (Plasmodium falciparum [4]): 100% | inhibition at 25 µM (Plasmodium falciparum [5]): 60% | Activity (Plasmodium falciparum [6]): 6% | Activity (Plasmodium falciparum [7]): 0% | Selectivity Index [8]: 1 | Selectivity Index [9]: 0.94 | ΔTm [10]: 12.7 °C
